What was measured:
U87 β3‐KO (αVβ3−) cells = assay: Anti‐proliferative activity, CellTiter-Glo ATP cell viability, U87 β3‐KO; assay type: cell-based; conditions: Homo sapiens, 144 h
Method in brief: (§1)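 U87 human glioblastoma cells were used alongside an isogenic U87 clone with the β3 integrin subunit gene deleted by CRISPR-Cas9. Absence of αVβ3 was confirmed by flow cytometry using anti-αVβ3 antibody LM609 plus a fluorescent secondary antibody. Cells were exposed to increasing concentrations of test compound for 144 h, with free paclitaxel run in parallel. Viability was read as cellular ATP by CellTiter-Glo. IC50 was taken as the concentration giving 50 % inhibition of viability.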

[1] = tested on: U87 (αVβ3+) and U87 β3‐KO (αVβ3−) cells; assay: Targeting index / selectivity between U87 β3‐KO and U87 cells; assay type: cell-based, human; conditions: for Targeting index (TI): [IC50(αVβ3−)/IC50(αVβ3+)]conjugate/[IC50(αVβ3−)/IC50(αVβ3+)]paclitaxel
Method in brief: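 The targeting index uses IC50s from the 144 h CellTiter-Glo ATP viability assay on the isogenic U87 and U87 β3-KO (CRISPR-Cas9 β3 deletion) pair. The ratio IC50(β3-KO)/IC50(U87) for the conjugate is divided by the same ratio for free paclitaxel tested in parallel under identical conditions.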

[2] = tested on: U87 (αVβ3+) human glioblastoma cells; assay: Anti‐proliferative activity, CellTiter-Glo ATP cell viability, U87; assay type: cell-based; conditions: 144 h
Method in brief: as §1

purified αVβ3 receptor = purified αVβ3 receptor (Homo sapiens, UniProt P05106+P06756); assay: Inhibition of biotinylated vitronectin binding to purified αVβ3 receptor
[3] = tested on: integrin‐mediated cell infiltration processes; conditions: cited from earlier work
[4] = tested on: FAK/Akt integrin‐activated transduction pathway; conditions: cited from earlier work

purified αVβ3 receptor, sequence (P06756 891-1048): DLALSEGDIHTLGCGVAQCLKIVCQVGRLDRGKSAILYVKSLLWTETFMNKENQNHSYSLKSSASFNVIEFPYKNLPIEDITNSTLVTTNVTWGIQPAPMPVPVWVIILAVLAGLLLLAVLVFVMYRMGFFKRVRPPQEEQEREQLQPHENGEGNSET
purified αVβ3 receptor, sequence (P06756 31-889): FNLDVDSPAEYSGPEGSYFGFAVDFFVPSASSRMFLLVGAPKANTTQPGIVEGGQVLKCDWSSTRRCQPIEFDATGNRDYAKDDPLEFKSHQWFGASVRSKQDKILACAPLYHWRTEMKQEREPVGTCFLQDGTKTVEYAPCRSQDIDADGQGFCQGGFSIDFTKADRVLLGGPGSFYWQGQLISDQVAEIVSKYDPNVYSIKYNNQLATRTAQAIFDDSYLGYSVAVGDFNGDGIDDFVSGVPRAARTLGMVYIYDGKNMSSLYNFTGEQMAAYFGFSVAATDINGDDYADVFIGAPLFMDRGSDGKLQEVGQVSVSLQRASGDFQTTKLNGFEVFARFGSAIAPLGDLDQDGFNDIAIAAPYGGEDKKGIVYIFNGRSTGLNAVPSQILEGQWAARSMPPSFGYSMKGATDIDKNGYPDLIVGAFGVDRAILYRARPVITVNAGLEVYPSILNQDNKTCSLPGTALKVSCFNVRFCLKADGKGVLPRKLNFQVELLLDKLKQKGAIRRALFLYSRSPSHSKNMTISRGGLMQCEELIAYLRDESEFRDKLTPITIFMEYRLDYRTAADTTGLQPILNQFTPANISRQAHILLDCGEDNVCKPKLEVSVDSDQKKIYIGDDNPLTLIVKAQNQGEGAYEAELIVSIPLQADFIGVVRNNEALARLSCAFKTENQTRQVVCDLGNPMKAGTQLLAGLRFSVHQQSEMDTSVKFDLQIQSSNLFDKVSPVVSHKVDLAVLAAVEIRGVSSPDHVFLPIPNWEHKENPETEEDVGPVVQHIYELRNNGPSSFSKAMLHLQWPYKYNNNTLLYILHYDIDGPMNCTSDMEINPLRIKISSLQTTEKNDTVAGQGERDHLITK
purified αVβ3 receptor, sequence (P05106 27-788): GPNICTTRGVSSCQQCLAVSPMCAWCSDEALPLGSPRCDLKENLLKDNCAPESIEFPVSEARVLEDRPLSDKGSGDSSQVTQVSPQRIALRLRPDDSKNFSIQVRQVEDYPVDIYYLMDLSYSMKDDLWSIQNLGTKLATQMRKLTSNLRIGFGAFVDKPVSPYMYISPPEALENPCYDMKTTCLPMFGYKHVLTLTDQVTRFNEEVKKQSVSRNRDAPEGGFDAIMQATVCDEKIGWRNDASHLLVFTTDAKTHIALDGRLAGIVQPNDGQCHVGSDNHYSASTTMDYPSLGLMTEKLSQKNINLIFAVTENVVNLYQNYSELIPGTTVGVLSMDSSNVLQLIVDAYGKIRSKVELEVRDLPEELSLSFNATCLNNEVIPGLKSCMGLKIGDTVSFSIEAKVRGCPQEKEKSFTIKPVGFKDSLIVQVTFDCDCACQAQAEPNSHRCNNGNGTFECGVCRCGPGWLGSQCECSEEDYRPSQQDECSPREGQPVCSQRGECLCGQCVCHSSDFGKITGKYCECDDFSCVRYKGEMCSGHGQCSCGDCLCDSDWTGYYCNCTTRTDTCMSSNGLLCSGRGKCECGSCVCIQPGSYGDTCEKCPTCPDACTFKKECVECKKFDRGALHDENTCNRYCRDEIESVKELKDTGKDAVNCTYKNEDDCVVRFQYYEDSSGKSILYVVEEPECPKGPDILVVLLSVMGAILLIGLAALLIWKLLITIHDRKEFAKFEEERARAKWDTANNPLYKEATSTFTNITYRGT

CC(=O)O[C@H]1C(=O)[C@@]2(C)[C@H]([C@H](OC(=O)c3ccccc3)[C@]3(O)C[C@H](OC(=O)[C@H](O)[C@@H](NC(=O)c4ccccc4)c4ccccc4)C(C)=C1C3(C)C)[C@]1(OC(C)=O)CO[C@@H]1C[C@@H]2O [Paclitaxel]
IC50 (U87 β3‐KO (αVβ3−) cells): 0.28 nM
times more effective on U87 β3‐KO cells (than on U87) ([1]; 144 h): 2.3 times
Targeting index (TI) ([1]; 144 h): 1
IC50 [2]: 0.64 nM

CC(=O)O[C@H]1C(=O)[C@@]2(C)[C@H]([C@H](OC(=O)c3ccccc3)[C@]3(O)C[C@H](OC(=O)[C@H](OC(=O)N(C)CCN(C)C(=O)OCc4ccc(NC(=O)[C@H](C)NC(=O)[C@@H](NC(=O)CCCC(=O)NCc5ccc(CN6C(=O)[C@H]7CC(=O)N[C@H](C(=O)O)CC(=O)NCC(=O)N[C@@H](CCCNC(=N)N)C(=O)NC[C@H]6C(=O)N7)cc5)C(C)C)cc4)[C@@H](NC(=O)c4ccccc4)c4ccccc4)C(C)=C1C3(C)C)[C@]1(OC(C)=O)CO[C@@H]1C[C@@H]2O [compound 2, cyclo[DKP‐isoDGR]‐Val‐Ala‐PTX]
Targeting index (TI) ([1]; 144 h): 9.9
targeting ability (in words) ([1]; two isogenic cancer cell lines expressing integrin αVβ3 at different levels): notable targeting ability
IC50 (purified αVβ3 receptor): 11 ± 0.2 nM
affinity for the purified integrin αVβ3 receptor (in words) (purified αVβ3 receptor): low nanomolar affinity

CC(=O)O[C@H]1C(=O)[C@@]2(C)[C@H]([C@H](OC(=O)c3ccccc3)[C@]3(O)C[C@H](OC(=O)[C@H](OC(=O)N(C)CCN(C)C(=O)OCc4ccc(NC(=O)[C@H](C)NC(=O)[C@@H](NC(=O)CCCC(=O)NCc5ccc(CN6C(=O)[C@H]7CC(=O)N[C@@H](CCCNC(=N)N)C(=O)NCC(=O)N[C@@H](CC(=O)O)C(=O)NC[C@H]6C(=O)N7)cc5)C(C)C)cc4)[C@@H](NC(=O)c4ccccc4)c4ccccc4)C(C)=C1C3(C)C)[C@]1(OC(C)=O)CO[C@@H]1C[C@@H]2O [compound 4, cyclo[DKP‐RGD]‐Val‐Ala‐PTX]
Targeting index (TI) ([1]; 144 h): 2.4
IC50 (purified αVβ3 receptor): 13.3 ± 3.6 nM

cyclo[DKP‐isoDGR] [compound 1]
effect on integrin‐mediated cell infiltration processes [3]: inhibitory effects
effect on FAK/Akt integrin‐activated transduction pathway [4]: inhibitory effects

From publication PMC5488297 (Chemistry (Weinheim an Der Bergstrasse, Germany), 2017)
